Results of several laboratories.
Each line is one published result; the experiments were not run side by side.
Target: Serine/threonine-protein kinase 24 (STK24, Homo sapiens, UniProt Q9Y6E0)

Structure (SMILES) | assay | conditions | remaining binding [%]
FC(F)(F)c1ccc2c(c1)nc(-c1cccnc1)n2C1CC1 | cell-free assay, competition with immobilised ligand | 1 µM | 100
CNC(=O)[C@@H]1CC[C@@H](n2c(-c3ccc4cnccc4c3)nc3ccc(C(=O)NCc4cccc(C(N)=O)c4)cc32)C1 | binding, competition with immobilised ligand | 1 µM | 100
O=C(c1ccc(Nc2ncc(Cl)c(-c3ccc(Cl)s3)n2)cc1)N1CCC(N2CCCC2)CC1 | binding, competition with immobilised ligand | 1 µM | 44
O=C(NC[C@@H]1[C@H]2CN(C(=O)OCc3cc(C(F)(F)F)cc(C(F)(F)F)c3)C[C@@H]12)c1ccc2[nH]nnc2c1 | cell-free assay, competition with immobilised ligand | 1 µM | 90
CN(C)c1nccc(-c2cnn3ncccc23)n1 | binding | 1 µM | 100
CS(=O)(=O)NCC[C@H](NC(=O)c1cncc2c1cnn2-c1ccc(F)cc1)c1ccnc(S(C)(=O)=O)c1 | cell-free assay, competition with immobilised ligand | 1 µM | 100
CCN1CCN(Cc2ccc(C(=O)Nc3ccc(C)c(Oc4ccc5c(c4)CC(=O)N5)c3)cc2C(F)(F)F)CC1 | binding, competition with immobilised ligand | 1 µM | 94
c1cncc(-c2cccc(Nc3nccc(NC4CCCCC4)n3)c2)c1 | binding, competition with immobilised ligand | 10 µM | 93
O=C(c1ccc(Nc2nccc(-c3cc4ccccc4s3)n2)cc1)N1CCC(N2CCCC2)CC1 | binding, competition with immobilised ligand | 1 µM | 83
COc1ccnn2ncc(-c3ccnc(N(C)C)n3)c12 | binding | 1 µM | 100
CCCCN(CCCC)C(=O)CN1C[C@@H](c2cc(OC)c3c(c2)OCO3)[C@H](C(=O)O)[C@H]1CC(C)(C)CCC | cell-free assay, competition with immobilised ligand | 1 µM | 93.9
N[C@H]1CCN(c2nccc(-c3cnn4ncccc34)n2)C1 | binding | 1 µM | 83
C[C@H](c1cccc(C#N)c1)n1cc(Cl)cc(C(N)=O)c1=N | cell-free assay, competition with immobilised ligand | 1 µM | 89
CC1CCCN1c1nccc(-c2cnn3ncccc23)n1 (stereo not shown) | binding | 1 µM | 100
O=C(NCC1CCOCC1)c1n[nH]cc1NC(=O)c1c(F)cccc1F | binding, competition with immobilised ligand | 1 µM | 89
COc1cnc(Nc2cccc(S(N)(=O)=O)c2)nc1N1CCN(c2ccccc2)CC1 | binding, competition with immobilised ligand | 1 µM | 82
O=C(NCCCN1CCOCC1)c1ccc(Nc2ncc(Cl)c(-c3ccc(Cl)s3)n2)cc1 | binding, competition with immobilised ligand | 1 µM | 17
CN(CCCC(F)(F)F)c1nccc(-c2cnn3ncccc23)n1 | binding | 1 µM | 100
O=C(NS(=O)(=O)c1ccc(NCC2CCOCC2)c([N+](=O)[O-])c1)c1ccc(N2CCN(Cc3ccc(C(F)(F)F)cc3-c3ccc(Cl)cc3)CC2)cc1Oc1cnc2[nH]ccc2c1 | cell-free assay, competition with immobilised ligand | 1 µM | 100
